Measured values published in PMC2855869 (Chemmedchem, 2009).

Tests used:
[1] = target: Recombinant TryR from T. brucei (Trypanosoma brucei brucei, UniProt P39051); experiment: DTNB-coupled colourimetric TryR screening/potency assay; format: biochemical
[2] = test system: bloodstream form T. brucei brucei single marker; experiment: Trypanosome growth assay; format: cell-based; conditions: Trypanosoma brucei, 73 h, read-out: EC50 Parasite
Method in brief: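 Bloodstream-form T. b. brucei single marker in HMI9-T with 10% FCS, 2000 cells/well, added to plates pre-stamped with test compound; media-only column as blank. Ten points from 15 μm to 0.5 nm or 50 μm to 2 nm; final DMSO 0.5%. Incubated 69 h at 37°C, 5% CO2, then resazurin (final 50 μm) for 4 h; fluorescence at ex 528/em 590 nm.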

[3] = target: T1, human glutathione reductase (Homo sapiens, UniProt P00390); experiment: Glutathione reductase; format: biochemical
T1 sequence (P00390 44-522): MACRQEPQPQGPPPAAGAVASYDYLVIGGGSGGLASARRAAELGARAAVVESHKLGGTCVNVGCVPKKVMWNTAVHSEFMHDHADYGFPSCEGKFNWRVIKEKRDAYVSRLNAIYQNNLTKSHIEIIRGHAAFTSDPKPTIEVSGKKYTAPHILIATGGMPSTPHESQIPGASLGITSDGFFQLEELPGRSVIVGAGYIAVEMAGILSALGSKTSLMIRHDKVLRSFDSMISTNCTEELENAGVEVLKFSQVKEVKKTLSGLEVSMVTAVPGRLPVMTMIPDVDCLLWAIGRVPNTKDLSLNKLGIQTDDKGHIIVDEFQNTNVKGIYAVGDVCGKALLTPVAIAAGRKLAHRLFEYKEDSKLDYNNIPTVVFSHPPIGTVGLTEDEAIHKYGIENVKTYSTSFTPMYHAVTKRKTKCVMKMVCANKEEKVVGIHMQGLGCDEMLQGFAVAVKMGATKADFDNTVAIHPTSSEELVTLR

TryR = TryR (Trypanosoma brucei brucei, UniProt P39051); experiment: Mode of inhibition studies on TryR; format: biochemical; conditions: for Inhibitor constants Ki′: T[S]2 varied, mixed inhibition, second constant; for Mode of inhibiton: TryR, global nonlinear fit of 1/v vs 1/[S] data
Chain of TryR (P39051 whole entry): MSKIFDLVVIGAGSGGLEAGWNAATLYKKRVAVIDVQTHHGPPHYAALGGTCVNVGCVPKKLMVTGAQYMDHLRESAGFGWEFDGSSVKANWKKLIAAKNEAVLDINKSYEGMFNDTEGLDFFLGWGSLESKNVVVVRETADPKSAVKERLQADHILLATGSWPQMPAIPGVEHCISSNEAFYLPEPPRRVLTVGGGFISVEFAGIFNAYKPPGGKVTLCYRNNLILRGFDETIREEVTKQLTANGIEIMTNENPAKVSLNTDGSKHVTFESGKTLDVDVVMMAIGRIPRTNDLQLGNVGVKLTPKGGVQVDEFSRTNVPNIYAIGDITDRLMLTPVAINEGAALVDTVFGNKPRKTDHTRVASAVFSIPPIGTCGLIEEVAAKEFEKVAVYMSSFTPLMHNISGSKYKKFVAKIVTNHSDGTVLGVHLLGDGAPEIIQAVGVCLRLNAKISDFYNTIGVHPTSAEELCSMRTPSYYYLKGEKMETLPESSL
Method in brief: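 TryR with 150 μm NADPH, 50 μm DTNB, 20 mU/mL enzyme in 40 mm HEPES, 1 mm EDTA, pH 7.4. Three test-compound levels plus an inhibitor-free row. Started with T[S]2 over 12 points, 500 to 5.8 μm. NADPH was also varied at fixed T[S]2. Rates from linear A412 rise, inspected as 1/v vs 1/[S], then globally fitted to competitive, mixed or uncompetitive equations.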

Chain of Recombinant TryR from T. brucei (P39051 whole entry): as above

IC50 [1] | IC50 [3] | Ki (TryR) | Inhibitor constants Ki′ (TryR) | Mode of inhibiton (TryR) | Structure (SMILES) | EC50 [2]
5.7 µM | – | – | – | – | Cc1ccc(-c2cc(C(=O)NCCN(C)C)c3ccc(Br)cc3n2)o1 [Compound 9, 7-Bromo-N-(2-(dimethylamino)ethyl)-2-(5-methylfuran-2-yl)quinoline-4-carboxamide] | –
1.1 µM | – | – | – | – | CNCCNC(=O)c1cc(-c2ccc(C)o2)nc2ccc(Br)cc12 [Compound 2, 6-Bromo-N-(2-(methylamino)ethyl)-2-(5-methylfuran-2-yl)quinoline-4-carboxamide] | 6 µM
1.2 µM | – | – | – | – | Cc1ccc(-c2cc(C(=O)NCC[N+](C)(C)C)c3cc(Br)ccc3n2)o1 [Compound 3, 6-Bromo-N,N,N-trimethyl-2-(2-(5-methylfuran-2-yl)quinoline-4-carboxamido)ethanaminium iodide] | > 50 µM
> 100 µM | – | – | – | – | Cc1ccc(-c2cc(C(=O)NCCc3ccccc3)c3cc(Br)ccc3n2)o1 [Compound 25, 6-bromo-2-(5-methylfuran-2-yl)-N-phenethylquinoline-4-carboxamide] | –
4.2 µM | 74.2 µM | 3 ± 0.2 µM | 4.3 ± 0.3 µM | linear mixed | Cc1ccc(-c2cc(C(=O)NCCN3CCOCC3)c3cc(Br)ccc3n2)o1 [Compound 4, 6-Bromo-2-(5-methylfuran-2-yl)-N-(2-morpholinoethyl)quinoline-4-carboxamide] | 25.6 µM
1.7 µM | > 100 µM | 1.6 ± 0.2 µM | 3.2 ± 0.3 µM | linear mixed | Cc1ccc(-c2cc(C(=O)NCCN(C)C)c3cc(Br)ccc3n2)o1 [Compound 1, 6-Bromo-N-(2-(dimethylamino)ethyl)-2-(5-methylfuran-2-yl)quinoline-4-carboxamide] | 10.3 µM

More lines, now with the values behind:

Structure (SMILES) | IC50 [1] | IC50 [3] | Ki (TryR) | Inhibitor constants Ki′ (TryR) | Mode of inhibiton (TryR) | EC50 [2]
Cc1ccc(-c2cc(C(=O)NCc3ccccn3)c3ccccc3n2)o1 [Compound 11, 2-(5-Methylfuran-2-yl)-N-(pyridin-2-ylmethyl)quinoline-4-carboxamide] | 12.1 µM | – | – | – | – | –
Cc1ccc(-c2cc(C(=O)NCc3ccccc3)c3cc(Br)ccc3n2)o1 [Compound 15, N-Benzyl-6-bromo-2-(5-methylfuran-2-yl)quinoline-4-carboxamide] | > 100 µM | – | – | – | – | –
CN(C)CCNC(=O)c1cc(-c2ccco2)nc2ccc(Br)cc12 [Compound 20, 6-Bromo-N-(2-(dimethylamino)ethyl)-2-(furan-2-yl)quinoline-4-carboxamide] | 32.4 µM | – | – | – | – | –
Cc1ccc(-c2cc(C(=O)NCCN(C)C)c3ccccc3n2)o1 [Compound 12, N-(2-(Dimethylamino)ethyl)-2-(5-methylfuran-2-yl)quinoline-4-carboxamide] | 14.4 µM | – | – | – | – | 32.1 µM
Cc1ccc(-c2cc(C(=O)NCCN(C)C)c3cc(Cl)ccc3n2)o1 [Compound 8, 6-Chloro-N-(2-(dimethylamino)ethyl)-2-(5-methylfuran-2-yl)quinoline-4-carboxamide] | 3.1 µM | – | – | – | – | –
Cc1ccc(-c2cc(C(=O)NCc3ccccn3)c3cc(Br)ccc3n2)o1 [Compound 5, 6-Bromo-2-(5-methylfuran-2-yl)-N-(pyridin-2-ylmethyl)quinoline-4-carboxamide] | 4.7 µM | 33.4 µM | 2 ± 0.1 µM | 3.0 ± 0.2 µM | linear mixed | 18.7 µM
Cc1ccc(-c2cc(C(=O)NCCN(C)C)c3cc(Br)ccc3n2)s1 [Compound 22, 6-Bromo-N-(2-(dimethylamino)ethyl)-2-(5-methylthiophen-2-yl)quinoline-4-carboxamide] | > 100 µM | – | – | – | – | –
Cc1ccc(-c2cc(C(=O)NCCN(C)C)c3cccc(Br)c3n2)o1 [Compound 10, 8-Bromo-N-(2-(dimethylamino)ethyl)-2-(5-methylfuran-2-yl)quinoline-4-carboxamide] | 5.8 µM | – | – | – | – | 19.2 µM
Cc1ccc(-c2cc(C(=O)NCCN(C)C)c3cc(F)ccc3n2)o1 [Compound 26, N-(2-(dimethylamino)ethyl)-6-fluoro-2-(5-methylfuran-2-yl)quinoline-4-carboxamide] | > 100 µM | – | – | – | – | –
